This note sets out measurements from ChEMBL document CHEMBL1122323 (J Med Chem, 1983).

Assay [1] has as its target T1, Adrenergic receptor alpha-1 (Rattus norvegicus, UniProt P15823+P23944+P43140).
T1 sequence (P15823 whole entry): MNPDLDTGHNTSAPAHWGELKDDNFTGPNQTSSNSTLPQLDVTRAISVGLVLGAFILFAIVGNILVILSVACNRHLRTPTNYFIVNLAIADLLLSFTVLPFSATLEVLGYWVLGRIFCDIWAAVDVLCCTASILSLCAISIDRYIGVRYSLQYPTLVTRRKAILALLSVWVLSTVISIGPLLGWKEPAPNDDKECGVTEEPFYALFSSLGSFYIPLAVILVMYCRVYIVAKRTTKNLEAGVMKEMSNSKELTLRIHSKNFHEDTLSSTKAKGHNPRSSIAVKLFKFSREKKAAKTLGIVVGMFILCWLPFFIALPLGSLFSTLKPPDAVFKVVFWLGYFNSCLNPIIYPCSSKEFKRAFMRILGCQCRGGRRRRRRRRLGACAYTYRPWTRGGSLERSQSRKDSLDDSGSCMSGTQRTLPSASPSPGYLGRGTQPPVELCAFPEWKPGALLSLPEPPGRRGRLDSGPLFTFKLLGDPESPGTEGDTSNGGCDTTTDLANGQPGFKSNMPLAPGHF
T1 sequence (P23944 whole entry): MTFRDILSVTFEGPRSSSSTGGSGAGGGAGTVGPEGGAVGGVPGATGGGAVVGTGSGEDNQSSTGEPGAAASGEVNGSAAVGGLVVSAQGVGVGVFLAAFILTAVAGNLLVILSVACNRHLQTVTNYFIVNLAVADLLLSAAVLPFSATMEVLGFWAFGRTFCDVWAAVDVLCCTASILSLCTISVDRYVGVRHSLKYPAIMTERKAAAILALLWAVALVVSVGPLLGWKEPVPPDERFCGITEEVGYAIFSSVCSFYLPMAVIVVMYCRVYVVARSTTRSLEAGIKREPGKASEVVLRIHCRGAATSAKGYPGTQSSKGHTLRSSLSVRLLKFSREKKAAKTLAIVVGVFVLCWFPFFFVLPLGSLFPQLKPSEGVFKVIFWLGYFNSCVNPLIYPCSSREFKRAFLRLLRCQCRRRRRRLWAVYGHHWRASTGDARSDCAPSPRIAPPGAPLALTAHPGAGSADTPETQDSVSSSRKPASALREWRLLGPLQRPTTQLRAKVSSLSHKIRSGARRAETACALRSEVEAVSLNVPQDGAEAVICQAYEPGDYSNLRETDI
T1 sequence (P43140 whole entry): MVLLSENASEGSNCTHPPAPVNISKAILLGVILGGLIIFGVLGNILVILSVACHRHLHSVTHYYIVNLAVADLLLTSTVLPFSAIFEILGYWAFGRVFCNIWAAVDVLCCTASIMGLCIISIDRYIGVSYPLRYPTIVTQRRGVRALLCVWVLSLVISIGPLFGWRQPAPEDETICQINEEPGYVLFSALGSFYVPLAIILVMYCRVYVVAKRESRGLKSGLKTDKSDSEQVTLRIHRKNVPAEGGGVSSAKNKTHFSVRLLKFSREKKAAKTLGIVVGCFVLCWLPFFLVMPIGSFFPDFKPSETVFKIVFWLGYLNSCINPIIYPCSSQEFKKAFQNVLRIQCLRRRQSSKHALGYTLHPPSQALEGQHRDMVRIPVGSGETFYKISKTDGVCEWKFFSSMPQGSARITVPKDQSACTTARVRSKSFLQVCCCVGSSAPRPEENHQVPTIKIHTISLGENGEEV
The assay can be described thus: Inhibition of [3H]WB-4101 binding to alpha-1-adrenergic receptor from rat cerebral cortex membranes. The class given is cell membranes, Membrane.

Assay [2] is filed under the species Rattus norvegicus. Description: Inhibition of apomorphine induced stereotypy in nonfasted male Sprague-Dawley rats. The class given is functional. Put shortly: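 Groups of 10 nonfasted male Sprague–Dawley rats got test drug by oral gavage. At the previously determined time of peak effect they were challenged with apomorphine 0.5 mg/kg sc and watched for 30 min in individual cages for sniffing, licking, rearing and biting. Inhibition meant all of these were blocked for the full 30 min. ED50 was taken by Berkson's method.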

Assay [3] is filed under the species Rattus norvegicus. Description: Inhibition of conditioned avoidance response (CAR) in fasted male Sprague-Dawley rats. The class given is functional. Put shortly:
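Rats trained to climb or hurdle a barrier in a shuttle box within 30 s. Training was 11 trials at 3-min intervals on day 1, then one foot-shock reinforcement and two trials daily for 9 days. On day 10, groups of 5-10 rats were given drug or vehicle by oral gavage and tested.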

Assay [4] is filed under the species Rattus norvegicus. The assay can be described thus: Induction of catalepsy in nonfasted, male Sprague-Dawley rats (dose that produced catalepsy in 50% of the animals); value may range from 69.6 to 172.9. The class given is functional.
For assay [5], the species on record is Rattus norvegicus. The assay can be described thus: Induction of catalepsy in nonfasted, male Sprague-Dawley rats (dose that produced catalepsy in 50% of the animals); value may range from 27.5 to 74.3. The class given is functional.
For assay [6], the species on record is Rattus norvegicus. The assay can be described thus: Induction of catalepsy in nonfasted, male Sprague-Dawley rats (dose that produced catalepsy in 50% of the animals); value may range from 77.0 to 151.3. The class given is functional.
The species entered for assay [7] is Rattus norvegicus. The assay can be described thus: Induction of catalepsy in nonfasted, male Sprague-Dawley rats (dose that produced catalepsy in 50% of the animals); value may range from 58.7 to 141.5. The class given is functional.
Assay [8] is filed under the species Rattus norvegicus. The assay can be described thus: Inhibition of apomorphine induced stereotypy in nonfasted male Sprague-Dawley rats; inactive. The class given is functional, organism-based.

The source made the active and inactive calls. The rule behind the calls is not given here. A value given as a limit tells only on which side of the number the result lay.

What is called IC50 is the concentration at which inhibition is half-maximal. What is called ED50 is the dose at which the effect has come halfway, by size or by number of responders. `N#Cc1cccnc1N1CCN(CCCCN2C(=O)CC3(CCCC3)CC2=O)CC1` showed an IC50 in assay [1] of 360 nM. For the same molecule, the results for the ED50 in the assay filed under Rattus norvegicus [2] and in the assay filed under Rattus norvegicus [3] were 36.6 mg/kg and 45 mg/kg, respectively.
Turning to `O=C1CC2(CCCCCC2)C(=O)N1CCCCN1CCN(c2ncccn2)CC1`, the half-maximal inhibitory concentration (IC50) in assay [1] is more than 1000 nM. For the same molecule, the 50% effect level in the assay filed under Rattus norvegicus [3] (ED50) was put at a dose of 51.5 mg/kg.
The like results for `O=C1CC2(CCCC2)CC(=O)N1CCCCN1CCN(c2ccccn2)CC1` were, in that order, 275 nM and 34 mg/kg.
Consider `N#Cc1cccnc1N1CCN(CCN2C(=O)CC3(CCCC3)CC2=O)CC1`, for which the ED50 in the assay listed under Rattus norvegicus [3] was more than 100 mg/kg.
As for `O=C1CCC2(CCCC2)CC(=O)N1CCCCN1CCN(c2ncccn2)CC1`, in assay [1], the concentration for half-maximal inhibition (IC50) came to 820 nM. In the assay filed under Rattus norvegicus [3], this molecule displayed an ED50 of more than 50 mg/kg.
In the same order, the values of `CC12CC1(C)C(=O)N(CCCCN1CCN(c3ncccn3)CC1)C2=O` (centres undefined) are 680 nM and 91.6 mg/kg.
Regarding `O=C1CC2(CCCC2)CC(=O)N1CCN1CCN(c2ccccc2)CC1`, the ED50 in the assay listed under Rattus norvegicus [3] was more than 100 mg/kg.
On to `Cc1ccccc1N1CCN(CCCCN2C(=O)CC3(CCCC3)CC2=O)CC1`, for which the IC50 in assay [1] came to 44 nM. Also, the ED50 in the assay filed under Rattus norvegicus [3] was approximately 100 mg/kg.
On to `COc1ccccc1N1CCN(CCN2C(=O)C(C)CC(C)C2=O)CC1` (centres undefined), for which the ED50 in the assay listed under Rattus norvegicus [3] is more than 100 mg/kg.
The same measure, in the same setting: the figure for `CN1CCN(C2=Nc3cc(Cl)ccc3Nc3ccccc32)CC1` [CLOZAPINE] is 24.1 mg/kg.
Take `O=C1CC2(CCCC2)CC(=O)N1CCCCN1CCN(c2ccccc2Cl)CC1`: the values for the ED50 in the assay filed under Rattus norvegicus [4] and in the assay listed under Rattus norvegicus [3] were 109 mg/kg and 77.8 mg/kg, respectively.
The molecule `O=C1CC2(CCCC2)CC(=O)N1CCCCN1CCN(c2ncccn2)CC1` [BUSPIRONE] registered an ED50 in the assay filed under Rattus norvegicus [2] of 28 mg/kg.
Consider `O=C1CC2(CCCC2)CC(=O)N1CCCCN1CCN(c2cccc(Cl)c2)CC1`, for which the IC50 in assay [1] came out at 23 nM. This molecule yielded an ED50 in the assay filed under Rattus norvegicus [3] of 27.6 mg/kg.
Take `COc1ccccc1N1CCN(CCN2C(=O)CCC(C)(C)C2=O)CC1`: in assay [1], the IC50 stood at 480 nM. Besides, it took a dose of 55.3 mg/kg to reach the 50% effect level in the assay filed under Rattus norvegicus [3] (ED50).
The like results for `COc1ccccc1N1CCN(CCN2C(=O)CC3(CCCCC3)C2=O)CC1` were, in that order, 240 nM and 50 mg/kg.
Regarding `Cc1ccnc(N2CCN(CCCCN3C(=O)CC4(CCCC4)CC3=O)CC2)n1`, the IC50 in assay [1] was more than 1000 nM. The 50% effect level in the assay filed under Rattus norvegicus [3] (ED50) was put at a dose of 52.4 mg/kg.
The like results for `COc1ccccc1N1CCN(CCCN2C(=O)CC3(CCCC3)CC2=O)CC1` were, in that order, 19 nM and 24.1 mg/kg.
Molecule `COc1cccnc1N1CCN(CCCCN2C(=O)CC3(CCCC3)CC2=O)CC1` registered a half-inhibitory concentration (IC50) in assay [1] of 65 nM. The same molecule registered an ED50 in the assay listed under Rattus norvegicus [3] of 55.2 mg/kg.
In the assay filed under Rattus norvegicus [3], `N#Cc1cccnc1N1CCN(CCCN2C(=O)CC3(CCCC3)CC2=O)CC1` had an ED50 of more than 100 mg/kg.
For `O=C1C2C3C=CC(CC3)C2C(=O)N1CCCCN1CCN(c2ncccn2)CC1` (centres undefined), the ED50 in the assay listed under Rattus norvegicus [3] was more than 100 mg/kg.
The same measure, in the same setting: with `COc1ccccc1N1CCN(CCN2C(=O)CC3(CCCC3)CC2=O)CC1` [BMY-7378] the figure was 52.1 mg/kg.
Turning to `CSc1ccc2c(c1)N(CCC1CCCCN1C)c1ccccc1S2` (centres undefined) [THIORIDAZINE], the ED50 in the assay listed under Rattus norvegicus [5] came out at 45.2 mg/kg; in the assay listed under Rattus norvegicus [3] it was 126 mg/kg.
In assay [1], `O=C1CC2(CCCC2)CC(=O)N1CCCCN1CCN(c2ccccc2[N+](=O)[O-])CC1` returned an IC50 of 110 nM. Besides, the ED50 in the assay filed under Rattus norvegicus [3] amounted to 48.8 mg/kg.
`O=C1CC2(CCCC2)CC(=O)N1CCN1CCN(c2cccc(Cl)c2)CC1` displayed a 50% effective dose (ED50) in the assay listed under Rattus norvegicus [3] of more than 100 mg/kg.
Consider `O=C1CC2(CCCC2)CC(=O)N1CCCCN1CCN(c2ccccc2)CC1`, for which the ED50 was determined as 108 mg/kg in the assay listed under Rattus norvegicus [6] and 30.7 mg/kg in the assay filed under Rattus norvegicus [3].
With `O=C1CC2(CCCCC2)C(=O)N1CCCCN1CCN(c2ncccn2)CC1`, the IC50 in assay [1] is more than 1000 nM. It took a dose of 58.4 mg/kg to reach the 50% effect level in the assay filed under Rattus norvegicus [3] (ED50).
The like results for `COc1ccccc1N1CCN(CCN2C(=O)CC3(CCCCCCC3)C2=O)CC1` were, in that order, more than 1000 nM and 69.9 mg/kg.
In turn, `O=C1CC2(CCCC2)CC(=O)N1CCCN1CCN(c2ncccn2)CC1` registered an ED50 in the assay listed under Rattus norvegicus [3] of more than 100 mg/kg.
`COc1ccccc1N1CCN(CCN2C(=O)CC(C)(C)CC2=O)CC1` had a concentration for half-maximal inhibition (IC50) in assay [1] of 895 nM. The 50% effect level in the assay listed under Rattus norvegicus [3] (ED50) was put at a dose of 91.2 mg/kg.
Consider `O=C1CC2(CCCC2)CC(=O)N1CCCCN1CCN(c2ccccc2F)CC1`, for which the median effective dose (ED50) stood at 91.1 mg/kg in the assay listed under Rattus norvegicus [7] and 37.1 mg/kg in the assay filed under Rattus norvegicus [3].
In the case of `O=C1CC2(CCCC2)CC(=O)N1CCCCCN1CCN(c2ncccn2)CC1`, in the assay listed under Rattus norvegicus [3], the ED50 was more than 100 mg/kg.
As to `CC1(C)CC(=O)N(CCCCN2CCN(c3ncccn3)CC2)C(=O)C1` [GEPIRONE], in the assay listed under Rattus norvegicus [8], the NA entry is “inactive”. Also, the ED50 in the assay listed under Rattus norvegicus [3] turned out to be 52.5 mg/kg.
`O=C(CCCN1CCC(O)(c2ccc(Cl)cc2)CC1)c1ccc(F)cc1` [HALOPERIDOL] displayed an ED50 in the assay filed under Rattus norvegicus [3] of 2.8 mg/kg.
`O=C1CC2(CCCC2)CC(=O)N1CCCN1CCN(c2cccc(Cl)c2)CC1` registered an IC50 in assay [1] of 150 nM. The molecule further displayed a median effective dose (ED50) in the assay filed under Rattus norvegicus [3] of 28.2 mg/kg.
The like results for `COc1ccccc1N1CCN(CCCCN2C(=O)CC3(CCCC3)CC2=O)CC1` were, in that order, 13 nM and 20.5 mg/kg.
